UBC13 polyUb: UBC13 polyubiquitin chain formation inhibitors, primary screen, biochemical, TR-FRET, uHTS. Ubiquitin-conjugating enzyme E2 N (Homo sapiens), P61088. AID 485273, 2010. inhibition, % at 20 µM. 330,000 tested, 0.47% active; in the data active = inhibition above about 45%, passing the limit was not always enough
Target sequence (P61088 whole entry, looked up): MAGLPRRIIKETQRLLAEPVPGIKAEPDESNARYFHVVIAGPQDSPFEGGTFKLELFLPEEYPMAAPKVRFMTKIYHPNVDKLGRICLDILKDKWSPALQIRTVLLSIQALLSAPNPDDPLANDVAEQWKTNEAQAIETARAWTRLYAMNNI
SENP8 block-1: human SENP8 protease inhibitors, primary screen, biochemical, fluorescence, Nedd8 protein substrate, uHTS; Sentrin-specific protease 8 (Homo sapiens), Q96LD8; recombinant SENP8; inhibition, % at 20 µM; 360,000 tested, 0.64% active; in the data active = inhibition mostly above about 40%, no sharp cut-off; inactive = mostly below about 27%
SENP6 block: SENP6 protease inhibitors, primary screen, biochemical, luminescence, uHTS. Sentrin-specific protease 6 (Homo sapiens), Q9GZR1. Recombinant SENP6 catalytic domain, aminoluciferin luminescence. inhibition, % at 10 µM. 330,000 tested, 1.8% active;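 active = inhibition above about 50% at the single tested dose, limit read from the data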;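 also: plate controls were DMSO wells with enzyme for no effect and DMSO wells lacking enzyme for full effect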
Target sequence (Q9GZR1 628-1112 limits assumed): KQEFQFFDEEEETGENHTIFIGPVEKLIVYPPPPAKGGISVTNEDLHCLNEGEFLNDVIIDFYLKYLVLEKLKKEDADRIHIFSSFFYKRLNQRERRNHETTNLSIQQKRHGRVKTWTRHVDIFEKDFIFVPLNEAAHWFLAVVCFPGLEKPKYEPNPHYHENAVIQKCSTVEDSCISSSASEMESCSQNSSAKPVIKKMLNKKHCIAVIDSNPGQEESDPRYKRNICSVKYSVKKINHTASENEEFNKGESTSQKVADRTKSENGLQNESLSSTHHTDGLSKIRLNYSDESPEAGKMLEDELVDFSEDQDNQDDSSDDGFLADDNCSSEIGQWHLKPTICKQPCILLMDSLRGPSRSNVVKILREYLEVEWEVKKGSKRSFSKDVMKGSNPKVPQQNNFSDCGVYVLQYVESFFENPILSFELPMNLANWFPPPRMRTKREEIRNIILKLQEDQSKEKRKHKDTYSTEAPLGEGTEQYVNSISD
SENP8 block-2: SENP8 protease inhibitors, primary screen, biochemical, luminescence; 330,000 tested, 1.2% active; Sentrin-specific protease 8 (Homo sapiens), Q96LD8; inhibition, % at 10 µM; purified SENP8, Z-RLRGG-aminoluciferin cleavage; in the data active = inhibition above about 50%
Apaf-1 inh: inhibitors of human Apaf-1 apoptosome, primary screen, biochemical, DEVD-Rh110 fluorescence, uHTS; Apoptotic protease-activating factor 1 (Homo sapiens), O14727; reconstituted apoptosome caspase-3 activity; inhibition, % at 20 µM; 330,000 tested, 0.71% active; AID 489030, 2010; active = inhibition of at least 40% at 20 µM;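 also: plate controls were DMSO wells for no effect and DEVD-CHO caspase inhibitor wells for full effect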
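System: reconstituted apoptosome with Apaf-1, cytochrome c, caspase-9, procaspase-3, dATP; Signal: Rh110 fluorescence intensity; Schedule: 30 min compound preincubation, 50 min activation, room temperature; Reagent: cytochrome c trigger plus (Z-DEVD)2-Rh110 caspase-3 substrate.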
SENP7 inh: SENP7 protease inhibitors, primary screen, biochemical, luminescence, uHTS. Sentrin-specific protease 7 (Homo sapiens), Q9BQF6. recombinant SENP7, Z-RLRGG-aminoluciferin luminescence, 40 min. 330,000 tested, 1.5% active. inhibition, % at 5 µM;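 active = inhibition above about 50% at the single test dose, limit read from the data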;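 also: plate controls were DMSO with enzyme for no effect and no enzyme buffer wells for full effect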
Casp3 UBC13 ctr: CASP3 inhibitor validation, counterassay for project on UBE2N polyubiquitination blockers, biochemical, one dose | inhibition, % at 20 µM | 1,400 tested, 4% active | Recombinant caspase-3, Caspase-Glo 3/7 luminescence, 60 min | shares compounds with UBC13 polyUb;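 active = mean inhibition across replicates above about 26%, limit read from the data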;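 also: plate controls were DMSO with caspase-3 for no effect and DMSO wells lacking enzyme for full effect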
UBC13 conf: UBC13 polyubiquitination inhibitors, single-point retest, confirmation, biochemical, TR-FRET, single concentration | shares compounds with UBC13 polyUb | inhibition, % at 10 µM | 1,400 tested, 68% active; in the data active = inhibition above about 45%
Apaf-1 inh conf: Apaf-1 inhibitors, single-dose retest, confirmation, biochemical, fluorescence, DEVD-Rh110, 20 µM; AID 504614, 2011; shares compounds with Apaf-1 inh; inhibition, % at 20 µM; 1,800 tested, 25% active; reconstituted apoptosome, caspase-3 DEVD-Rh110 fluorescence;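 active = mean inhibition of at least 40% at 20 µM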;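 also: plate controls were DMSO wells for no effect and DEVD-CHO caspase inhibitor control wells for full effect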
Rh110 interf inh: Rh110 fluorescence interference by putative Apaf-1 inhibitors, confirmation, artefact control for Apaf-1 inhibitor project, biochemical, 20 µM; shares compounds with Apaf-1 inh; quenched caspase reaction; activation (fluorescence interference), % at 20 µM; 1,800 tested, under 10 active; AID 504615, 2011;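 active = signal rise of 40% or more at 20 µM, treated as a fluorescence artifact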
Fluor interf inh: fluorescence interference of Apaf-1 inhibitor hits, dose response, artefact control for Apaf-1 inhibitor project; shares compounds with Apaf-1 inh; 460 tested, under 10 active; IC50, µM; AID 588538, 2011; fluorescence interference counterscreen, Apaf-1 assay format; call rule not given here
The depositor's hits bear a star; . = no result shown. Sampled rows, rich in hits. Any-hit rate of the full collection: about 3%.

SMILES | UBC13 polyUb | SENP8 block-1 | SENP6 block | SENP8 block-2 | Apaf-1 inh | SENP7 inh | Casp3 UBC13 ctr | UBC13 conf | Apaf-1 inh conf | Rh110 interf inh | others
c1ccc(CNc2nc(NCc3ccccc3)c3ccccc3n2)cc1 | 75* | -477 | -41 | -22 | 66* | 9 | -1 | 92* | 6 | 0
Cc1ccnc(NC(=O)C2CCCN(S(=O)(=O)c3ccc4[nH]c(=O)ccc4c3)C2)c1 (centres undefined) | -7 | -5 | 1 | 0 | -3 | -1 | . | . | . | .
NC(=O)c1nc(-c2cccs2)nc2c1[nH]c(=O)n2-c1ccc(F)cc1 | -5 | -413 | -11 | -10 | 4 | -15 | . | . | . | .
CC(C)(C)n1nc2c(c1NC(=O)c1cc3ccccc3o1)CS(=O)(=O)C2 | 0 | 1 | -9 | 2 | 1 | 5 | . | . | . | .
O=C(O)c1cccc(C(=O)c2cccc(C(=O)O)c2)c1 | 1 | 8 | 0 | 16 | 1 | 6 | . | . | . | .
COc1cc2c(cc1OC)C1=C(C#N)CCC(=O)N1CC2 | -4 | 27 | -15 | -7 | 50* | -5 | . | . | 6 | 5
Cc1cc(C)c(NC(=O)CNC(=O)COC(=O)Cc2cccs2)c(C)c1 | -2 | -52 | -2 | 6 | 7 | 4 | . | . | . | .
COc1cccc(/C=C2/Sc3ccc(C(=O)NCCN4CCCCCC4)cc3NC2=O)c1 | 66* | -34 | -20 | -10 | 40 | 8 | 1 | 92* | 32 | 4
Cc1csc(SCC(=O)Nc2cc(F)ccc2C)n1 | . | 10 | . | . | . | . | . | . | . | .
CC(C)C[C@@H]1CN=C(N)N1C[C@@H]1CCCN1C[C@H](C)N1C[C@@H](Cc2ccccc2)N(CCc2ccc(Cl)c(Cl)c2)C1=N | 76* | 19 | -3 | -7 | 63* | -7 | 3 | 71* | 7 | 3
COC(=O)C1=C(C)N(Cc2ccccc2)C(=NCc2ccccc2)N[C@H]1c1cccc(C(F)(F)F)c1 | 76* | 17 | -19 | -8 | 65* | -4 | -3 | 82* | 33 | 15
NC1=NC[C@H](Cc2ccccc2)N1CCc1cc(C(F)(F)F)cc(C(F)(F)F)c1 | 80* | 32 | -16 | 5 | 54* | -7 | -10 | 45* | 15 | 8
OC(CNCC1CCCO1)Cn1c2ccc(Cl)cc2c2cc(Cl)ccc21 (centres undefined) | 49* | 10 | -20 | -9 | 43* | -1 | -3 | 89* | 14 | 9
COC(=O)CCC(=O)OC1(C)C(=O)C=C2C=C(C3CC3)N(C(CO)CO)C=C2C1=O (centres undefined) | -80 | 6 | 10 | 0 | 33 | 5 | . | . | . | .
COc1ccc(C(=O)N2CCN(C(C)=O)CC2)cc1S(=O)(=O)N1CCOCC1 | 6 | 16 | 10 | 1 | -8 | -11 | . | . | . | .
COC(=O)C1=C(C)N(Cc2ccccc2)C(=NCC(C)C)N[C@H]1c1cccc(C(F)(F)F)c1 | 72* | 17 | 4 | -5 | 58* | 3 | 3 | 74* | 13 | 4
CCSc1nsc(NC(=O)Nc2ccccc2Cl)n1 | . | 4 | . | . | . | . | . | . | . | .
C#CCOCCOCCOCCNc1nc(N2CCN(C(=O)C([C@@H](C)O)n3cc([C@@H](N)CCCCN)nn3)CC2)nc(N2CCN(C(=O)[C@H](CCCCN)n3cc([C@@H](N)CC(N)=O)nn3)CC2)n1 (some centres undefined) | 103* | 25 | 0 | 11 | 51* | -6 | 1 | 106* | 9 | -2
CC1CC(C)(C)CC2(C1)NC(=O)N(CC(=O)Nc1ccc3[nH]c(=O)[nH]c3c1)C2=O (centres undefined) | 77* | -49 | 5 | -1 | 44* | 0 | -3 | 5 | 20 | 7
C[C@H](CO)N1C[C@H](C)[C@@H](CN(C)CC2CCCCC2)Oc2c(NC(=O)CCC(F)(F)F)cccc2C1=O | 13 | 0 | -19 | -12 | 41* | -7 | . | . | 18 | 17
COc1ccc(C(CNC(=O)c2cc3c(s2)CCC(C)C3)N2CCCC2)cc1 (centres undefined) | 59* | -45 | -3 | 1 | 61* | 5 | -3 | 42 | 35 | 9
C#CCOCCOCCOCCNc1nc(N2CCN(C(=O)[C@H]([C@@H](C)CC)n3cc([C@@H](N)Cc4ccc(O)cc4)nn3)CC2)nc(N2CCN(C(=O)[C@H](CCCCN)n3cc([C@@H](N)CO)nn3)CC2)n1 | 98* | . | 0 | -7 | 52* | -14 | -3 | 73* | 0 | 1
NC1=NC[C@@H](Cc2ccc(O)cc2)N1CCCCC1CCCCC1 | 66* | 16 | -22 | -11 | 51* | 0 | -1 | 41 | 4 | 11
CN(C)c1ccc(/C=C2\CCC/C(=C\c3ccccc3)C2=O)cc1 | . | 10 | . | . | . | . | . | . | . | .
CC[C@@H](C)[C@H](CNC)NC[C@@H](Cc1cccc2ccccc12)NCCc1cccc(C(F)(F)F)c1 | 60* | 12 | -25 | -16 | 70* | 6 | -2 | 100* | 48* | 13 | Fluor interf inh=>100
CN(C)CCCNC(=O)CC1C[C@H](C(=O)N2CCCCC2)[C@@]2(CCc3ccccc3)c3[nH]c4ccccc4c3CCN2C1=O (some centres undefined) | 47* | 14 | -2 | 8 | 46* | -1 | 0 | 17 | 11 | 0
CN1CCN(CCCN2c3ccccc3Sc3ccc(Cl)cc32)CC1 | 97* | -20 | 3 | -1 | 57* | 4 | 1 | 99* | 14 | 6
OCCN1CCN(CC/C=C2/c3ccccc3Sc3ccc(C(F)(F)F)cc32)CC1 | 66* | 5 | -16 | -16 | 58* | -6 | -1 | 71* | 11 | 2
